According to ChEMBL document CHEMBL4351006, “A new exploration towards aminothiazolquinolone oximes as potentially multi-targeting antibacterial agents: Design, synthesis and evaluation acting on microbes, DNA, HSA and topoisomerase IV” (Eur J Med Chem, 2019):
Values after ≈ are worked out from the molar mass of the structure shown.

Assays:
Acinetobacter baumannii = experiment: Antibacterial activity against Acinetobacter baumannii assessed as reduction in bacterial cell viability incubated for 24 hrs by two fold serial dilution method; type: functional
How it was run: (§1)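 Broth two-fold serial dilution run to CLSI guidelines. Chloromycin, norfloxacin and fluconazole served as reference drugs.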

Candida albicans [1] = experiment: Antifungal activity against Candida albicans ATCC 90023 assessed as reduction in fungal cell viability incubated for 24 hrs by two fold serial dilution method; type: functional; conditions: ATCC 90023, 24 h; how it was run: as §1
Staphylococcus aureus [2] = experiment: Antibacterial activity against Staphylococcus aureus assessed as reduction in bacterial cell viability incubated for 24 hrs by two fold serial dilution method; type: functional; how it was run: as §1
Pseudomonas aeruginosa [3] = experiment: Antibacterial activity against Pseudomonas aeruginosa ATCC 27853 assessed as reduction in bacterial cell viability incubated for 24 hrs by two fold serial dilution method; type: functional; conditions: ATCC 27853, 24 h; how it was run: as §1
Aspergillus fumigatus = experiment: Antifungal activity against Aspergillus fumigatus assessed as reduction in fungal cell viability incubated for 24 hrs by two fold serial dilution method; type: functional; how it was run: as §1
Staphylococcus aureus [4] = experiment: Antibacterial activity against Staphylococcus aureus ATCC 25923 assessed as reduction in bacterial cell viability incubated for 24 hrs by two fold serial dilution method; type: functional; conditions: ATCC 25923, 24 h; how it was run: as §1
Klebsiella pneumoniae = experiment: Antibacterial activity against Klebsiella pneumoniae assessed as reduction in bacterial cell viability incubated for 24 hrs by two fold serial dilution method; type: functional; how it was run: as §1
Candida tropicalis = experiment: Antifungal activity against Candida tropicalis assessed as reduction in fungal cell viability incubated for 24 hrs by two fold serial dilution method; type: functional; how it was run: as §1
Escherichia coli [5] = experiment: Antibacterial activity against Escherichia coli assessed as reduction in bacterial cell viability incubated for 24 hrs by two fold serial dilution method; type: functional; how it was run: as §1
Staphylococcus aureus [6] = experiment: Antibacterial activity against Staphylococcus aureus ATCC 29213 assessed as reduction in bacterial cell viability incubated for 24 hrs by two fold serial dilution method; type: functional; conditions: ATCC 29213, 24 h; how it was run: as §1
Candida albicans [7] = experiment: Antifungal activity against Candida albicans assessed as reduction in fungal cell viability incubated for 24 hrs by two fold serial dilution method; type: functional; how it was run: as §1
Pseudomonas aeruginosa [8] = experiment: Antibacterial activity against Pseudomonas aeruginosa assessed as reduction in bacterial cell viability incubated for 24 hrs by two fold serial dilution method; type: functional; how it was run: as §1
Enterococcus faecalis = experiment: Antibacterial activity against Enterococcus faecalis assessed as reduction in bacterial cell viability incubated for 24 hrs by two fold serial dilution method; type: functional; how it was run: as §1
Escherichia coli [9] = experiment: Antibacterial activity against Escherichia coli ATCC 25922 assessed as reduction in bacterial cell viability incubated for 24 hrs by two fold serial dilution method; type: functional; conditions: ATCC 25922, 24 h; how it was run: as §1
Candida parapsilosis = experiment: Antifungal activity against Candida parapsilosis ATCC 22019 assessed as reduction in fungal cell viability incubated for 24 hrs by two fold serial dilution method; conditions: Lodderomyces parapsilosis, ATCC 22019, 24 h
Staphylococcus aureus [10] = experiment: Antibacterial activity against methicillin resistant Staphylococcus aureus N315 assessed as reduction in bacterial cell viability incubated for 24 hrs by two fold serial dilution method; type: functional; conditions: N315, 24 h
How it was run: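 MIC by two-fold serial dilution following CLSI, with chloromycin and norfloxacin as reference drugs.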

Staphylococcus aureus [11] = experiment: Antibacterial activity against methicillin resistant Staphylococcus aureus assessed as fold change after 16 serial passages at 0.5 times of MIC incubated for 12 hrs by sequential passaging method; type: functional

| SMILES | MIC (Acinetobacter baumannii) | MIC (Candida albicans [1]) | MIC (Staphylococcus aureus [2]) | MIC (Pseudomonas aeruginosa [3]) | MIC (Aspergillus fumigatus) | MIC (Staphylococcus aureus [4]) | MIC (Klebsiella pneumoniae) | MIC (Candida tropicalis) | MIC (Escherichia coli [5]) | MIC (Staphylococcus aureus [6]) | MIC (Candida albicans [7]) | MIC (Pseudomonas aeruginosa [8]) | MIC (Enterococcus faecalis) | MIC (Escherichia coli [9]) | MIC (Candida parapsilosis) | MIC (Staphylococcus aureus [10]) | fold change (FC) (Staphylococcus aureus [11]) |
| --- | --- | --- | --- | --- | --- | --- | --- | --- | --- | --- | --- | --- | --- | --- | --- | --- | --- |
| CCn1cc(-c2csc(N)n2)c(=O)c2cc(N3CCN(C/C(C)=N/OC)CC3)c(Cl)cc21 | 135 µM (≈ 64.1 µg/mL) | 269 µM (≈ 128 µg/mL) | 67 µM (≈ 31.8 µg/mL) | 135 µM (≈ 64.1 µg/mL) | 269 µM (≈ 128 µg/mL) | 135 µM (≈ 64.1 µg/mL) | 135 µM (≈ 64.1 µg/mL) | 269 µM (≈ 128 µg/mL) | 269 µM (≈ 128 µg/mL) | 135 µM (≈ 64.1 µg/mL) | 539 µM (≈ 256 µg/mL) | 269 µM (≈ 128 µg/mL) | 135 µM (≈ 64.1 µg/mL) | 269 µM (≈ 128 µg/mL) | 67 µM (≈ 31.8 µg/mL) | 67 µM (≈ 31.8 µg/mL) | – |
| CCn1cc(-c2csc(N)n2)c(=O)c2cc(N3CCN(C/C(C)=N/O)CC3)c(Cl)cc21 | 278 µM (≈ 128 µg/mL) | 139 µM (≈ 64.1 µg/mL) | 35 µM (≈ 16.1 µg/mL) | 555 µM (≈ 256 µg/mL) | 278 µM (≈ 128 µg/mL) | 17 µM (≈ 7.84 µg/mL) | 139 µM (≈ 64.1 µg/mL) | 278 µM (≈ 128 µg/mL) | 69 µM (≈ 31.8 µg/mL) | 139 µM (≈ 64.1 µg/mL) | 69 µM (≈ 31.8 µg/mL) | 139 µM (≈ 64.1 µg/mL) | 139 µM (≈ 64.1 µg/mL) | 278 µM (≈ 128 µg/mL) | 278 µM (≈ 128 µg/mL) | 139 µM (≈ 64.1 µg/mL) | – |
| CCn1cc(-c2csc(N)n2)c(=O)c2cc(F)c(N3CCN(C/C(=N/OC)c4ccc(F)cc4F)CC3)cc21 | 460 µM (≈ 256 µg/mL) | 460 µM (≈ 256 µg/mL) | 460 µM (≈ 256 µg/mL) | 460 µM (≈ 256 µg/mL) | 460 µM (≈ 256 µg/mL) | 460 µM (≈ 256 µg/mL) | 460 µM (≈ 256 µg/mL) | 460 µM (≈ 256 µg/mL) | 460 µM (≈ 256 µg/mL) | 460 µM (≈ 256 µg/mL) | 920 µM (≈ 512 µg/mL) | 460 µM (≈ 256 µg/mL) | 460 µM (≈ 256 µg/mL) | 460 µM (≈ 256 µg/mL) | 920 µM (≈ 512 µg/mL) | 230 µM (≈ 128 µg/mL) | – |
| CCn1cc(-c2csc(N)n2)c(=O)c2cc(F)c(N3CCN(C/C(C)=N/OCc4ccc(Cl)cc4Cl)CC3)cc21 | 848 µM (≈ 512 µg/mL) | 106 µM (≈ 64 µg/mL) | 848 µM (≈ 512 µg/mL) | 848 µM (≈ 512 µg/mL) | 424 µM (≈ 256 µg/mL) | 848 µM (≈ 512 µg/mL) | 848 µM (≈ 512 µg/mL) | 424 µM (≈ 256 µg/mL) | 424 µM (≈ 256 µg/mL) | 848 µM (≈ 512 µg/mL) | 848 µM (≈ 512 µg/mL) | 848 µM (≈ 512 µg/mL) | 424 µM (≈ 256 µg/mL) | 848 µM (≈ 512 µg/mL) | 848 µM (≈ 512 µg/mL) | 424 µM (≈ 256 µg/mL) | – |
| CCn1cc(C(=O)O)c(=O)c2cc(F)c(N3CCNCC3)cc21 [NORFLOXACIN] | 25 µM (≈ 7.98 µg/mL) | – | 6 µM (≈ 1.92 µg/mL) | 2 µM (≈ 0.639 µg/mL) | – | 3 µM (≈ 0.958 µg/mL) | 13 µM (≈ 4.15 µg/mL) | – | 50 µM (≈ 16 µg/mL) | 3 µM (≈ 0.958 µg/mL) | – | 6 µM (≈ 1.92 µg/mL) | 13 µM (≈ 4.15 µg/mL) | 25 µM (≈ 7.98 µg/mL) | – | 25 µM (≈ 7.98 µg/mL) | 16 |
| CCn1cc(-c2csc(N)n2)c(=O)c2cc(F)c(N3CCN(C/C(=N/OC)c4ccc(F)cc4)CC3)cc21 | 951 µM (≈ 512 µg/mL) | 951 µM (≈ 512 µg/mL) | 475 µM (≈ 256 µg/mL) | 951 µM (≈ 512 µg/mL) | 951 µM (≈ 512 µg/mL) | 238 µM (≈ 128 µg/mL) | 951 µM (≈ 512 µg/mL) | 951 µM (≈ 512 µg/mL) | 475 µM (≈ 256 µg/mL) | 475 µM (≈ 256 µg/mL) | 951 µM (≈ 512 µg/mL) | 951 µM (≈ 512 µg/mL) | 475 µM (≈ 256 µg/mL) | 951 µM (≈ 512 µg/mL) | 951 µM (≈ 512 µg/mL) | 238 µM (≈ 128 µg/mL) | – |
| CCn1cc(-c2csc(N)n2)c(=O)c2cc(F)c(N3CCN(C/C(C)=N/O)CC3)cc21 | 288 µM (≈ 128 µg/mL) | 72 µM (≈ 32 µg/mL) | 72 µM (≈ 32 µg/mL) | 144 µM (≈ 64 µg/mL) | 288 µM (≈ 128 µg/mL) | 36 µM (≈ 16 µg/mL) | 72 µM (≈ 32 µg/mL) | 288 µM (≈ 128 µg/mL) | 288 µM (≈ 128 µg/mL) | 144 µM (≈ 64 µg/mL) | 72 µM (≈ 32 µg/mL) | 288 µM (≈ 128 µg/mL) | 288 µM (≈ 128 µg/mL) | 72 µM (≈ 32 µg/mL) | 72 µM (≈ 32 µg/mL) | 72 µM (≈ 32 µg/mL) | – |
| CCO/N=C(\C)CN1CCN(c2cc3c(cc2F)c(=O)c(-c2csc(N)n2)cn3CC)CC1 | 135 µM (≈ 63.8 µg/mL) | 542 µM (≈ 256 µg/mL) | 34 µM (≈ 16.1 µg/mL) | 135 µM (≈ 63.8 µg/mL) | 542 µM (≈ 256 µg/mL) | 135 µM (≈ 63.8 µg/mL) | 135 µM (≈ 63.8 µg/mL) | 68 µM (≈ 32.1 µg/mL) | 135 µM (≈ 63.8 µg/mL) | 68 µM (≈ 32.1 µg/mL) | 1080 µM (≈ 512 µg/mL) | 135 µM (≈ 63.8 µg/mL) | 68 µM (≈ 32.1 µg/mL) | 68 µM (≈ 32.1 µg/mL) | 68 µM (≈ 32.1 µg/mL) | 135 µM (≈ 63.8 µg/mL) | – |
| CCn1cc(-c2csc(N)n2)c(=O)c2cc(F)c(N3CCN(C/C(=N/OC)c4ccc(OC)cc4)CC3)cc21 | 465 µM (≈ 256 µg/mL) | 465 µM (≈ 256 µg/mL) | 465 µM (≈ 256 µg/mL) | 465 µM (≈ 256 µg/mL) | 465 µM (≈ 256 µg/mL) | 465 µM (≈ 256 µg/mL) | 465 µM (≈ 256 µg/mL) | 232 µM (≈ 128 µg/mL) | 465 µM (≈ 256 µg/mL) | 465 µM (≈ 256 µg/mL) | 232 µM (≈ 128 µg/mL) | 465 µM (≈ 256 µg/mL) | 232 µM (≈ 128 µg/mL) | 232 µM (≈ 128 µg/mL) | 465 µM (≈ 256 µg/mL) | 465 µM (≈ 256 µg/mL) | – |
